Source: ChEMBL document CHEMBL4265975, “Synthesis, biological evaluation and molecular modeling of a novel series of fused 1,2,3-triazoles as potential anti-coronavirus agents” (Bioorg Med Chem Lett, 2018)

What was measured:
[1] = Selectivity index, ratio of MCC for HEL cells to EC50 for Human adenovirus 2 infected in HEL cells; format: toxicity, cell-based; conditions: read-out: Selectivity Index
Method in brief: (§1)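 SI is MCC divided by EC50. […] MCC was measured in parallel on HEL cells seeded at 5 x 10^3 cells/well, as the lowest concentration causing microscopically visible alteration of cell morphology. The top concentration tested was 100 µM.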

[2] = Cytotoxicity against HEL cells assessed as alteration in cell morphology after 3 days by microscopic method; format: cell-based; conditions: human
Method in brief: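 HEL cells were seeded at 5 x 10^3 cells/well and exposed to graded compound concentrations, up to 100 μM, in parallel with the antiviral assay. Cell morphology was examined by light microscopy. MCC is the minimum concentration causing a microscopically detectable alteration of normal cell morphology.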

[3] = Selectivity index, ratio of MCC for HEL cells to EC50 for Human coronavirus 229E infected in HEL cells; format: toxicity, cell-based; conditions: read-out: Selectivity Index; method in brief: as §1
Vaccinia virus = assay: Antiviral activity against Vaccinia virus infected in human HEL cells assessed as inhibition of virus-induced cytopathic effect after 3 days by microscopic method; format: functional, organism-based; conditions: Orthopoxvirus vaccinia, 72 h
Human alphaherpesvirus 1 [4] = assay: Antiviral activity against Herpes simplex virus 1 KOS infected in human HEL cells assessed as inhibition of virus-induced cytopathic effect after 3 days by microscopic method; format: functional, organism-based; conditions: Human alphaherpesvirus 1, KOS, 72 h
[5] = Selectivity index, ratio of MCC for HEL cells to EC50 for Herpes simplex virus 2 strain G infected in HEL cells; format: toxicity, cell-based; conditions: human, read-out: Selectivity Index; method in brief: as §1
Human alphaherpesvirus 1 [6] = assay: Antiviral activity against acyclovir-resistant TK-defecient Herpes simplex virus 1 KOS infected in human HEL cells assessed as inhibition of virus-induced cytopathic effect after 3 days by microscopic method; format: functional, organism-based; conditions: Human alphaherpesvirus 1, KOS, 72 h
Human alphaherpesvirus 2 = assay: Antiviral activity against Human herpesvirus 2 strain G infected in human HEL cells assessed as inhibition of virus-induced cytopathic effect after 3 days by microscopic method; format: functional, organism-based; conditions: Human alphaherpesvirus 2, strain G, 72 h
[7] = Selectivity index, ratio of MCC for HEL cells to EC50 for Herpes simplex virus 1 KOS infected in HEL cells; format: toxicity, cell-based; conditions: human, read-out: Selectivity Index; method in brief: as §1
Human coronavirus 229E = assay: Antiviral activity against Human coronavirus 229E infected in HEL cells assessed as reduction in virus-induced pathogenicity after 3 days by microscopic method; format: functional, organism-based; conditions: 72 h
[8] = Selectivity index, ratio of MCC for HEL cells to EC50 for Vaccinia virus infected in HEL cells; format: toxicity, cell-based; conditions: human, read-out: Selectivity Index; method in brief: as §1
Human adenovirus 2 = assay: Antiviral activity against Human adenovirus 2 infected in human HEL cells assessed as inhibition of virus-induced cytopathic effect after 3 days by microscopic method; format: functional, organism-based; conditions: Human mastadenovirus C, 72 h
Method in brief: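 HEL cells were infected with adenovirus 2 for 2 h. Residual virus was then removed and the cells were incubated with medium containing graded compound concentrations for 3 days at 37°C. Virus-induced cytopathogenicity was scored microscopically.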

[9] = Selectivity index, ratio of MCC for HEL cells to EC50 for acyclovir-resistant TK-defecient Herpes simplex virus 1 KOS infected in HEL cells; format: toxicity, cell-based; conditions: human, read-out: Selectivity Index; method in brief: as §1

| Compound | selectivity ratio [1] | MCC at 72 h [2] [µM] | selectivity ratio [3] | EC50 (Vaccinia virus) [µM] | EC50 (Human alphaherpesvirus 1 [4]) [µM] | selectivity ratio [5] | EC50 (Human alphaherpesvirus 1 [6]) [µM] | EC50 (Human alphaherpesvirus 2) [µM] | selectivity ratio [7] | EC50 (Human coronavirus 229E) [µM] | selectivity ratio [8] | EC50 (Human adenovirus 2) [µM] | selectivity ratio [9] |
| --- | --- | --- | --- | --- | --- | --- | --- | --- | --- | --- | --- | --- | --- |
| COc1ccc(CCn2nnc3c2CCN(c2ccc(C(F)(F)F)cc2)C3)cc1 | > 8 | > 100 | > 8 | > 100 | > 100 | > 8 | > 100 | > 100 | > 8 | 8.9 | > 8 | > 100 | > 8 |
| Fc1ccc(N2CCc3c(nnn3CC(c3ccccc3)c3ccccc3)C2)cc1 | > 8 | ≥ 100 | > 8 | > 100 | > 100 | > 8 | > 100 | > 100 | > 8 | > 100 | > 8 | > 100 | > 8 |
| COc1cccc(CCn2nnc3c2CCN(c2ccc(C(F)(F)F)cc2)C3)c1 | > 8 | > 100 | > 8 | > 100 | > 100 | > 8 | > 100 | > 100 | > 8 | > 100 | > 8 | 16 | > 8 |
| COc1ccccc1CCn1nnc2c1CCN(c1ccc(C(F)(F)F)cc1)C2 | > 8 | > 100 | > 8 | > 100 | > 100 | > 8 | > 100 | > 100 | > 8 | > 100 | > 8 | > 100 | > 8 |
| CCCCCCn1nnc2c1CCN(c1ccccc1)C2 | > 8 | > 100 | > 8 | > 100 | > 100 | > 8 | > 100 | > 100 | > 8 | > 100 | > 8 | > 100 | > 8 |
